# Experimental data: ChEMBL document CHEMBL1148625, “3-(1,1-dioxo-2H-(1,2,4)-benzothiadiazin-3-yl)-4-hydroxy-2(1H)-quinolinones, potent inhibitors of hepatitis C virus RNA-dependent RNA polymerase” (J Med Chem, 2006)
# Legend:
# [1] = target: RNA-directed RNA polymerase (Hepacivirus hominis) (UniProt O39930); assay: Inhibition of HCV RNA replication in Huh7 cells; type: functional, cell-based; conditions: Huh-7
# How it was run: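 Huh-7 subgenomic replicon cells were seeded at 3 × 10³/well in DMEM with 10% FCS, 1% NEAA and 1 mg/mL G418, and allowed 4 h to attach. Eleven 2.5-fold DMSO dilutions were added (final 10,000 to 1.0 nM) and cells incubated 40 h. Neo RNA was measured by TaqMan RT-PCR, normalised to cyclophilin against DMSO controls; n = 8 wells per dilution.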
# [2] = target: RNA-directed RNA polymerase (Hepacivirus hominis, UniProt O39930); assay: Inhibitory activity against HCV delta 21 NS5B RNA polymerase by SPA assay; parameters: species or system Hepatitis C virus subtype 1b
# Chain of RNA-directed RNA polymerase (O39930 whole entry): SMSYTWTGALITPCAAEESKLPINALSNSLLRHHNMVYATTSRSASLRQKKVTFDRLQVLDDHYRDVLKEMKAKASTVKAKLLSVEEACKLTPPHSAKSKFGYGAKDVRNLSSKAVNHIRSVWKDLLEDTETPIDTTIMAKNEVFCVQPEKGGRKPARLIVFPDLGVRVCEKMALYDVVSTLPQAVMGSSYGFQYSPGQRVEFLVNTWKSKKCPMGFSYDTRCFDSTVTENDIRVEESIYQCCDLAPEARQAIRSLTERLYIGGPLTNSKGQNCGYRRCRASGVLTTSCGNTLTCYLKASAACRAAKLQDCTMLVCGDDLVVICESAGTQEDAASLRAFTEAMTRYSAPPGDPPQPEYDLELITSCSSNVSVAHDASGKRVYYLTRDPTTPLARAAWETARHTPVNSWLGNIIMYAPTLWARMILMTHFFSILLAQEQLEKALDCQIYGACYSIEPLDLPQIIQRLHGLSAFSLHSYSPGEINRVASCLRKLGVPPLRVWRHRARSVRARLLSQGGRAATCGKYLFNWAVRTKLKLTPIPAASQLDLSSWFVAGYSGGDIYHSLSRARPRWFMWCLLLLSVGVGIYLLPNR
# Chain of RNA-directed RNA polymerase (Hepacivirus hominis) (O39930 1-591): as the sequence (O39930 whole entry) above
smiles,measurement,setting,value
CC(C)CCn1c(=O)c(C2=NS(=O)(=O)c3ccccc3N2)c(O)c2cc(N)ccc21,EC90,[1],1200 nM
CC(C)(C)CCn1c(=O)c(C2=NS(=O)(=O)c3ccccc3N2)c(O)c2cc(NCCO)ccc21,IC50,[2],48 nM
same,EC90,[1],1440 nM
O=c1c(C2=NS(=O)(=O)c3ccccc3N2)c(O)c2ccccc2n1-c1ccccc1,EC90,[1],1870 nM
O=c1c(C2=Nc3ccccc3S(=O)(=O)N2)c(O)c2ccccc2n1Cc1cccc(Br)c1,IC50,[2],36 nM
N#CCCCCn1c(=O)c(C2=Nc3ccccc3S(=O)(=O)N2)c(O)c2ccccc21,IC50,[2],750 nM
CC(C)CCn1c(=O)c(C2=Nc3ccccc3S(=O)(=O)N2)c(O)c2cc(OCc3ccccc3)ccc21,IC50,[2],3950 nM
O=c1c(C2=Nc3ccccc3S(=O)(=O)N2)c(O)c2cccc(F)c2n1CCC1CC1,IC50,[2],90 nM
CC(C)CCn1c(=O)c(C2=NS(=O)(=O)c3ccccc3N2)c(O)c2cc(OCCCC#N)ccc21,IC50,[2],4330 nM
COc1ccc2c(c1)c(O)c(C1=NS(=O)(=O)c3ccccc3N1)c(=O)n2CCC(C)C,IC50,[2],23 nM
CC(C)CCn1c(=O)c(C2=Nc3ccccc3S(=O)(=O)N2)c(O)c2c(F)cccc21,IC50,[2],340 nM
CC(C)CCn1c(=O)c(C2=Nc3ccccc3S(=O)(=O)N2)c(O)c2cc(OCC(N)=O)ccc21,IC50,[2],24 nM
CCOC(=O)CCCn1c(=O)c(C2=NS(=O)(=O)c3ccccc3N2)c(O)c2ccccc21,IC50,[2],> 10000 nM
CC(C)CCn1c(=O)c(C2=NS(=O)(=O)c3ccccc3N2)c(O)c2c(F)cccc21,EC90,[1],2070 nM
CCCCn1c(=O)c(-c2nc3ccccc3[nH]2)c(O)c2ccccc21,IC50,[2],> 10000 nM
